High-throughput results from PubChem.
Compounds with a hit are over-represented: about 5.5% of the library has one in this group of screens.
STAT1 blocker – STAT1 signaling inhibition | inhibition, % at 5.5 µM | NIH 3T3 STAT1-luciferase reporter, IFN-gamma, luminescence | AID 920 | actives 0.35% (n = 200,000);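 active = inhibition above a set limit, the mean inhibition across all tested compounds plus 3 SD, cut at about 34% in these data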;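 also: 0% = IFN-gamma with DMSO and 100% = IFN-gamma with 300 µM nifuroxazide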
STAT3 act-1 – increases IL-6 driven STAT3 reporter signal. actives 0.91% (n = 190,000). activation (% of control), % at 5.6 µM. U3A cells, IL-6 STAT3-luciferase reporter, luminescence; 100% = signal with IL-6 EC80 alone;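 active = activation above the screen-wide mean of compound activation plus 3 SD, cut at about 130% in these data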;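 also: 0% = background luminescence of wells with medium and substrate only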
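System – human U3A cells carrying STAT3-luciferase construct · Probe or stimulus – Interleukin-6, 33 ng/mL · Schedule – compound 1 h, then IL-6 6 h at 37 °C · Signal – luminescence from STAT3-driven luciferase reporter · Evaluation – percent of IL-6-only median luminescence · Benchmarks – IL-6-only high control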
STAT3 inh – STAT3 signaling inhibition | U3A cells, IL-6 STAT3-luciferase reporter, luminescence; host cell line lacks STAT1 | inhibition, % at 5.5 µM | actives 0.89% (n = 190,000);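 active = inhibition above the mean inhibition across all screened compounds plus 3 SD, cut at about 44% in these data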;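 also: 0% = DMSO only wells and 100% = 100 µM nifuroxazide control wells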
STAT1 act-1 – STAT1 signaling activation. NIH 3T3 STAT1-luciferase reporter, IFN-gamma, luminescence; 100% = IFN-gamma alone, no compound. activation (% of control), % at 5.5 µM. actives 2.6% (n = 200,000);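 active = activation above the screen-wide mean activation plus 3 SD, cut at about 130% in these data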;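 also: raw ratio to IFN-gamma control signal so 100% means no change and 0% no light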
Cl transport mod – KCC2 (human) Cl- transport modulation; B-score of Tl+ flux slope (higher = more flux/activation; lower = inhibition) at 10 µM; actives 2.2% (n = 190,000); Q9H2X9; AID 1456; KCC2 cells, thallium flux FluoZin-2 fluorescence;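 active = thallium flux slope and its plate-corrected score both differing from the plate sample mean at a set confidence after two filtering rounds, in either direction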;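 also: slope of fluorescence scaled to starting intensity during 10 to 20 s after thallium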
Target sequence (Q9H2X9 whole entry, looked up): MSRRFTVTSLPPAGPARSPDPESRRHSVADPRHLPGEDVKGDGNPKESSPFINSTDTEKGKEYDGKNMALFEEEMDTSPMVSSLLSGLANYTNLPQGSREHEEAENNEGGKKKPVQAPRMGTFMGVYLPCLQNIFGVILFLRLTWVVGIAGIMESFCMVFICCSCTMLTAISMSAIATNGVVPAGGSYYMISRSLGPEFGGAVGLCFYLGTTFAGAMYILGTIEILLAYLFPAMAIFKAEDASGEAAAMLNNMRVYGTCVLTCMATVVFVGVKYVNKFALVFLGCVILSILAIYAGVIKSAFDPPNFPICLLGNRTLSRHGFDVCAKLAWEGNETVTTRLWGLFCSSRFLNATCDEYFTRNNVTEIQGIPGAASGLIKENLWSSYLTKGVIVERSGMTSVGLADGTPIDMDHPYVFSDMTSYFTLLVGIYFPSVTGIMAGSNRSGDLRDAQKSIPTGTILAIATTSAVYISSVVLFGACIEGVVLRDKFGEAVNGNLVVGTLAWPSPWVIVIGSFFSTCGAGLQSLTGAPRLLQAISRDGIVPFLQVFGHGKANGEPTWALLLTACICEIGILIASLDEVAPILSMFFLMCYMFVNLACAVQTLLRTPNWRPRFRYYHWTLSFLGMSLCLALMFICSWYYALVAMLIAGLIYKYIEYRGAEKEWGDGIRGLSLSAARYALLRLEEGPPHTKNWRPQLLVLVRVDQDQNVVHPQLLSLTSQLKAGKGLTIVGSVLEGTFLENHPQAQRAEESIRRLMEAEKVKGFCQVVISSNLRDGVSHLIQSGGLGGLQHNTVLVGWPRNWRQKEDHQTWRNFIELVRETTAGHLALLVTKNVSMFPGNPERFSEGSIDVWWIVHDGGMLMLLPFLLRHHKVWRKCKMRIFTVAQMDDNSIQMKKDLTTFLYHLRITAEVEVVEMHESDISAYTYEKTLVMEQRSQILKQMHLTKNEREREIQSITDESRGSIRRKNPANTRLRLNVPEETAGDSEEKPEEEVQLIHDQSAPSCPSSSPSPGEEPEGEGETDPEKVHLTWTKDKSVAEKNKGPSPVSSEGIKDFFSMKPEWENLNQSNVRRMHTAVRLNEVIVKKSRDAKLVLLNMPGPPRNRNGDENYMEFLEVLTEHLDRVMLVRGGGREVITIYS
HSV augment – HSV replication enhancement; AID 1956; HSV replication augmentation in cells, fold increase; actives 0.005% (n = 220,000); maximum fold increase; in the data active = maximum fold increase above about 1.5; tested in PC3 cells
STAT3 act-2 – confirmation of STAT3 signaling activators; shares compounds with STAT3 act-1; U3A STAT3-luciferase reporter, IL-6 potentiation, luminescence; U3A cells lack STAT1; 100 means same as IL-6 alone; potentiation (% of control), % at 5.7 µM; actives 64% (n = 1,200); AID 1267;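 active = percent activation of the STAT3 luciferase reporter above a set limit taken from the earlier primary screen, cut at about 130% in these data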;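 also: 0% = background signal of medium plus substrate and 100% = median of IL-6 with DMSO wells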
NFkB act STAT3ct – NF-kappaB activation in STAT3 activator counter-screen. activation (% of control), % at 5.7 µM. actives 11% (n = 1,200). shares compounds with STAT3 act-1. human cells, NF-kappaB reporter activation; in the data active = activation above about 120%;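 also: reporter induced by TNF-alpha stimulation; 100% = median of stimulated DMSO wells and 0% = no signal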
STAT1 act-2 – counter-screen for STAT3 activators: STAT1 activation. AID 1318. activation (% of control), % at 5.7 µM. NIH 3T3 STAT1-luciferase reporter, IFN-gamma, luminescence. actives 13% (n = 1,200). shares compounds with STAT3 act-1;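 active = activation above the solvent-only control well mean plus 3 SD, set per screening run, cut at about 120% in these data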;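 also: 100% = IFN-gamma with DMSO median signal so 100% means no change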
* hit, by the source's call; i = inactive; · = not tested or not shown; ! = not active in a repeat.

SMILES	STAT1 blocker	STAT3 act-1	STAT3 inh	STAT1 act-1	Cl transport mod	HSV augment	STAT3 act-2	NFkB act STAT3ct	STAT1 act-2
CN(C)CCn1c(NC(=O)c2ccc(Cl)cc2)nc2ccccc21	-26	164*	-76	125	0.52	i	157*	119	123*
Cc1cc2ccc(C)c(C)c2nc1SCC(=O)c1cccs1	21	160*	-66	81	·	i	134*	100	91
COc1cc(OC)c(NC(=O)c2ccccc2F)cc1Cl	-20	138*	-46	119	·	i	132	107	116
Cc1ncoc1C(=O)N1CCc2c([nH]c3ccccc23)C1C1CCCCC1 (stereo unspecified)	-13	140*	-29	111	0.66	i	128	106	110
Cn1c(-c2ccccc2)c[n+]2c1-c1ccccc1C2	7	94	2	93	0.44	i	·	·	·
CCOc1c(Br)cc(C2NS(=O)(=O)N=C3CCCCCN32)cc1OC (stereo unspecified)	2	106	-1	98	-0.027	i	·	·	·
COC(=O)c1cccc(NC(=O)C(C)(C)C)c1	·	·	·	·	-0.077	i	·	·	·
O=C(O)C(Cc1cc2ccccc2[nH]1)N1C(=O)C2CC=C(Cl)CC2C1=O (stereo unspecified)	5	142*	-44	96	1.6	i	135*	102	95
CCC(=O)c1ccc(N2CCN(C(=O)Cc3ccccc3)CC2)c(F)c1	-2	97	5	102	-1.5	i	·	·	·
Cc1csc(NC(=O)C(NC(=O)c2ccccc2F)C(C)C)n1 (stereo unspecified)	5	103	5	95	-0.063	i	·	·	·
Cc1cc(C)n(-c2nc(C)nc3c2cnn3-c2ccccc2)n1	-6	155*	-60	106	·	·	151*	108	99
O=C(/C=C/c1cccc(Cl)c1)NCCN1CCOCC1	17	93	6	86	-0.61	i	·	·	·
O=C(Nc1ccccc1)OC1CCCCc2cccnc21 (stereo unspecified)	·	·	·	·	-0.43	i	·	·	·
c1ccc2c(-c3nc4ncccc4o3)cccc2c1	-3	141*	-43	103	-0.9	·	124	109	110
COc1ccccc1C(=O)NCC(=O)NNc1ncnc(N)c1[N+](=O)[O-]	-8	104	3	106	-0.42	i	·	·	·
O=C(COC(=O)Cn1cnc2ccccc21)Nc1cc(S(=O)(=O)N2CCOCC2)ccc1Cl	·	·	·	·	0.075	i	·	·	·
O=C(O)c1ccc2c(c1)SC1=NS(=O)(=O)CCN12	·	·	·	·	-0.088	i	·	·	·
O=C(/C=C/c1ccccc1)C1=C(O)C(=O)N(CCO)C1c1ccccc1[N+](=O)[O-] (stereo unspecified)	-1	144*	-47	99	·	i	152*	104	82
COc1ccc2nc(C)cc(SCC(=O)O)c2c1	-8	140*!	-40	107	-0.004	i	95	105	103
CC1(C)CC(=O)C(c2c[nH]c3ccccc23)C(=O)C1	5	152*	-55	94	-0.032	i	163*	109	103
O=C(CN1CCN(C(c2ccccc2)c2ccccc2)CC1)N1CCN(c2ccccc2)CC1	·	·	·	·	0.092	i	·	·	·
O=C(c1ccc(Cn2c(=O)[nH]c3ccccc3c2=O)cc1)N1CCN(c2ccccn2)CC1	5	84	20	96	-0.022	i	·	·	·
O=C(c1cccc(F)c1)N1CCc2ccccc21	3	145*	-53	100	·	i	125	103	97
NNc1ccc2nnc(C(F)(F)C(F)(F)C(F)(F)F)n2n1	-7	107	-6	107	·	i	·	·	·
Cc1ccc(C)c(NC(=S)c2nc3ccccc3s2)c1	-4	142*	-53	104	22*	i	203*	127*	130*
SMILES	STAT1 blocker	STAT3 act-1	STAT3 inh	STAT1 act-1	Cl transport mod	HSV augment	STAT3 act-2	NFkB act STAT3ct	STAT1 act-2
CCOc1ccc(/C=C/[N+](=O)[O-])c2ccccc12	-5	137*	-36	105	0.018	i	121	118	101
COC(=O)c1cnn(-c2nc3c(C)cccc3s2)c1C	-1	140*	-40	101	0.18	i	134*	108	116
CS(=O)(=O)c1ccc(Sc2nc3ccccc3s2)c([N+](=O)[O-])c1	-4	147*	-63	104	-0.019	i	118	104	110
COc1ccc(OC)c(NC(=O)c2[nH]c(C)c(C(C)=O)c2C)c1	-2	151*	-55	101	-3.8	i	152*	106	104
CSc1nnc2c(n1)c(C)nn2-c1ccc(C)cc1	2	149*	-56	96	0.11	i	161*	116	128*
CC(/C=C1\SC(=S)N(c2ccc(C(=O)O)cc2)C1=O)=C\c1ccccc1	·	·	·	·	-1.4	i	·	·	·
Fc1ccc(-c2cc(C(F)(F)F)n3ncnc3n2)cc1	-8	90	21	105	0.91	i	·	·	·
COc1cc(NS(=O)(=O)c2ccc(N/C=C(\C=O)c3nc4ccccc4o3)cc2)nc(OC)n1	7	147*	-54	93	-1.7	i	136*	104	95
O=C(COc1ccc(CO)cc1)Nc1ccc(F)cc1	-3	108	-5	102	-0.0072	i	·	·	·
COc1cccc(NC(=O)C(=O)N/N=C/c2cc(C)n(-c3ccc(Cl)c(Cl)c3)c2C)c1	-6	96	4	105	0.2	i	·	·	·
Nc1nc(-c2ccco2)nn1C(=O)c1ccc([N+](=O)[O-])cc1	-1	103	1	99	0.065	i	·	·	·
CNC(=S)N/N=C1\C(=O)c2cccc3cccc1c23	1	138*	-39	99	43*	i	143*	116	111
CCOC(=O)C1=C(NC(=S)NC(=O)c2ccccc2)c2ccccc2CC1C(C)C (stereo unspecified)	-4	139*	-41	103	·	i	126	74	105
